From ChEMBL document CHEMBL4513216, “Probing the Open Global Health Chemical Diversity Library for Multistage-Active Starting Points for Next-Generation Antimalarials” (ACS Infect Dis, 2020)

Test: Toxicity liver stage against HepG2, at 10uM
Type: cell-based
Parameters: test concentration 10 uM, cell line HepG2-A16-CD81EGFP
Conditions: human, HepG2-A16-CD81EGFP cells; read-out: INHIBITION
How it was run: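 Uninfected HepG2-A16-CD81EGFP cells, 3 × 10^3 per well, 1536-well, plated on prespotted compound at 10 μM final, parasite-free screening media added to match infected plates; puromycin 10 μM positive, DMSO 0.5% negative; run in parallel with 48 h PbLuc assay at 37 °C, 5% CO2; viability by CellTiter-Glo luminescence, normalized to controls.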

Point of comparison: CS(=O)(=O)NCc1cn2c(n1)CN(C(=O)c1ccc[nH]1)CC2, cytotoxicity at 10 µM 5.69%. Against it:
- O=C(NC[C@H]1COCc2nc3cc(F)ccc3n21)c1cccnc1 — lower, -1.23%
- CN1CCC(N2CCC[C@H]2c2nc(-c3cncnc3N)no2)CC1 — lower, -5.33%
- Cc1cccc2c1nc1n2[C@@H](CNC(=O)c2cncnc2)COC1 — lower, 1.53%
- Cc1nnc(NC(=O)CSCc2cc(=O)n3ccccc3n2)s1 — lower, 1.5%
- COc1cc2c(cc1OC)C(=O)C(Sc1nnc(C)o1)C2 (centres undefined) — lower, 0.372%
- COc1ccc(NC(=O)Cn2c(=O)nc(N)c3cc(C)sc32)cc1 — lower, 2.31%
- COc1cccc(CNC(=O)CC2CSc3nc(C)c(C)c(=O)n32)c1 (centres undefined) — lower, -4.31%
- COc1ccccc1C(=O)N1CCC(Oc2ccc(C#N)cn2)CC1 — lower, 5.54%
- Cc1cc(C)c(S(=O)(=O)Nc2c(C)nc(N3CCCC3)nc2C)cc1C — lower, 3.62%
- CCOCC1C[C@@H]2OCCN(C(=O)c3ccc[nH]3)[C@H]2C1 (some centres undefined) — lower, -1.86%
- CN1C(=O)CC2(CCN(S(=O)(=O)N(C)C)CC2)c2ccccc21 — lower, 0.688%
- COc1cc(C2CC(=O)Nc3c2c(=O)[nH]n3C2CCCC2)ccc1O (centres undefined) — lower, -1.37%
- CCC(=O)N1CCN(c2nc(C)nc3c(C)nn(C)c23)CC1 — higher, 12.4%
- CC(=O)Nc1ncc(S(=O)(=O)Nc2cccc(C)c2)s1 — higher, 7.63%
- N#Cc1cn[nH]c1NCc1cc(Br)ccc1O — lower, -7.29%
- Cc1cnc(C(=O)N2CCN(c3ncc4c(n3)CCOC4)CC2)cn1 — lower, 4.91%
- O=S1(=O)NC2(CCCN(Cc3ccc(Cl)cc3)C2)COc2ccccc21 (centres undefined) — higher, 15.2%
- O=C1Nc2ccccc2CC12CCCN2Cc1ccccn1 (centres undefined) — lower, -17.1%
- CCN(CC)C1CCN(C(=O)NCc2cccc(-n3cccn3)c2)C1 (centres undefined) — higher, 5.79%
- CC(Cc1ccc(Cl)cc1)N(C)C(=O)NCCS(C)(=O)=O (centres undefined) — lower, 0.606%
- Cc1ccc(C)c(Oc2ccc(CNC(=O)C3CCS(=O)(=O)C3)cn2)c1 (centres undefined) — lower, -3.98%
- Cc1cc(NC(C)C(=O)N2CCN(c3ncccn3)CC2)ccc1F (centres undefined) — higher, 7.77%
- Cc1ccc(OCC(=O)Nc2ncccc2OC(F)F)cc1 — higher, 6.42%
- COCC(C)NC(=O)NCCc1cccc(OC)c1O (centres undefined) — higher, 7.87%
- Cc1cc(-n2cncn2)ccc1C(=O)N(C)CC(F)(F)C(F)(F)F — lower, -10.3%
- CCN(Cc1cnn(C)c1)S(=O)(=O)N1CCCC1c1ccco1 (centres undefined) — lower, -3.55%
- COC(=O)c1cc(C(=O)N2CCc3ccc(F)cc3C2C)ccn1 (centres undefined) — higher, 10.5%
- Cc1nnc(CN(C)CC2CCCCC2)o1 — higher, 15.6%
- CCNC(=O)NC1CN(Cc2ccncc2Cl)C[C@@H]1OC (some centres undefined) — lower, 1.85%
- CC(C)OCCN1CCC(Nc2ccc(C#N)cc2F)CC1 — lower, -4.94%
- O=C(Cn1cc(I)cn1)NCC1CCC1 — higher, 14.5%
- Cc1cnc(CN2CCC(N(C)Cc3nnc(C4CC4)n3C)C2)cn1 (centres undefined) — lower, -2.31%
- c1c(CN2CCOCC2)nc2n1CCN(C1CCOCC1)C2 — lower, 0.997%
- Cc1nc(CN2Cc3cn(C)nc3C(COCC3CC3)C2)cs1 (centres undefined) — lower, -68.9%
- CO[C@@H]1CCN(S(=O)(=O)c2cccs2)[C@H]1Cc1ccccc1 — lower, -78%
- CN(C)C(=O)NC1COC2(CCN(Cc3ccco3)CC2)C1 (centres undefined) — lower, -72.4%
- CC(=O)N1CCCC2(C1)CN(C(=O)c1ccncc1)CCO2 (centres undefined) — lower, -78.7%
- CNC(=O)[C@@]12CCO[C@@H]1CCN(S(=O)(=O)c1cccc(F)c1)C2 — lower, -73.8%
- COCCN1CCC12CCN(C(=O)c1ccc3[nH]ccc3c1)C2 (centres undefined) — lower, -82.6%
- CC(C)c1nccc([C@@H]2C[C@@H]3CCN(Cc4ccoc4)C[C@H]3O2)n1 — lower, -7.47%
- Cn1cc(-c2nnn3c2COC(CNCc2cccnc2)C3)cn1 (centres undefined) — lower, 0.824%
- CCOC1COC2(CCN(S(=O)(=O)c3cccc(C)c3)CC2)C1 (centres undefined) — lower, -79.8%
- Cc1cccc(N2CCN(CCC(=O)NCc3cccnc3)CC2)c1 — lower, -9.2%
- C[C@H](NC(=O)c1cnc(-c2ccccc2)nc1O)C(N)=O — higher, 7.06%
- CC(=O)Nc1ccc2nc(-c3nccn3C[C@@H]3CCCO3)ccc2c1 — lower, -8.18%
- O=C1CCC(C(=O)N2CCC(Cn3cc(C4CCCC4)nn3)CC2)=NN1 — lower, 5.14%
- Cc1nccc(N2CCC(=O)N(CC3CC3)C(C(C)C)C2)n1 (centres undefined) — lower, -0.232%
- NC(=O)c1cc2c(nc1Oc1ccccc1CN1CCCCC1)CCC2 — lower, 3.71%
- CCCc1ccc2oc(C(=O)N3CCCN(C)CC3)c(C)c2c1 — lower, -8.3%
- O=C(CCc1ccccc1)C1CCCN(Cc2cncn2C2CC2)C1 (centres undefined) — lower, -7.12%
- CN(C)c1nc(NCCc2cnccn2)ncc1F — lower, 5.56%
- Oc1cc(CN2CCC(O)(Cn3ccnc3)CC2)nc2c(Cl)cccc12 — lower, -60.8%
- Cc1cc(C)n2nc(C(=O)N3CCCC4(CNC(=O)O4)C3)cc2n1 (centres undefined) — higher, 9.48%
- COc1ncc(-c2ccc(O)cc2)c(OC)n1 — lower, -2.42%
- Cc1ccc(CN(Cc2ccccn2)C(=O)C2CCCCCN2C)s1 (centres undefined) — lower, -20.2%
- CN(Cc1ccncn1)C(=O)c1cccc(CCC(C)(C)O)c1 — lower, -4.27%
- CN(Cc1nc(Cc2cccc(C(F)(F)F)c2)no1)C(C1CC1)C1CC1 — lower, 0.92%
- NCC1Cc2cccc(-c3ccc(O)c(F)c3)c2O1 (centres undefined) — lower, -40.2%
- CN(Cc1cnc(N)nc1)C(=O)c1coc(COc2ccccc2)n1 — lower, 1.58%
- Cc1nc(N(C)C)ncc1C(=O)NCCCn1nccc1C1CC1 — higher, 9.53%
- COCCCC1(CO)CCCN(Cc2cccc(C#N)c2)C1 (centres undefined) — lower, 4.16%
- Cc1n[nH]c(C)c1CC(=O)N1CC[C@@](C)(O)[C@@H](Cc2ccccc2)C1 — higher, 5.94%
- CCOc1cccc(CN2CCCn3nc(CNS(C)(=O)=O)cc3C2)c1 — lower, -4.01%
- COc1cccc2c1OCCCN(c1nc(N)nc3c1CCNC3)C2 — lower, 0.944%
- Cc1nnc(CN2CCCC(CCc3ccccc3C(F)(F)F)C2)o1 (centres undefined) — lower, 3.67%
- COCC(=O)N1CCCC1c1ccc(C(=O)NCCN2CCCCC2)s1 (centres undefined) — lower, 4.26%
- O=C(c1cccnc1)N1CCC(Oc2cccc(C(F)(F)F)c2)CC1 — higher, 7.19%
- Cc1cc(CNCc2c(C)n(CC(C)C)c3ccccc23)[nH]n1 — lower, -1.63%
- Cc1nc(-c2c(-c3ccccc3)ncn2CCCN2CCOCC2)c[nH]1 — lower, -6.76%
- Cc1cnn(CC(=O)N2CCC3(CCC(=O)N(CC(C)O)C3)CC2)c1 (centres undefined) — lower, 3.05%
- NC(=O)CC1CCN(C(=O)c2cccn2Cc2cccs2)CC1 — lower, -7.19%
- CN(Cc1ccccc1)CC(O)Cn1cnc2c(Cl)cc(Cl)cc2c1=O (centres undefined) — lower, -2.34%
- NC(=O)c1cc(C2CCCN(CCOc3ccc(F)cc3)C2)n[nH]1 (centres undefined) — lower, -7.92%
- CCc1nc(CC(=O)N2CCn3c(C)nnc3C2)cs1 — lower, -9.57%
- Cc1cc(C)c(CNC(=O)NCC2CCCOC2)c(=O)[nH]1 (centres undefined) — lower, -8.19%
- CCCc1noc(CN2CCCCC2Cn2cncn2)n1 (centres undefined) — lower, 4.84%
- Cc1nn(C)c(N2CCOCC2)c1CNCc1cscn1 — lower, -8.07%
- CCn1cnnc1C1CCN(C(=O)c2cnc(C)s2)CC1 — lower, -8.45%
- c1cn(-c2ccc(CN3CCOC(Cn4cncn4)C3)cc2)cn1 (centres undefined) — lower, 1.25%
- Cc1nn(-c2ccccc2)cc1C(=O)N1CCCC(n2ccnc2C)C1 (centres undefined) — lower, -3.11%
- COCc1ccc(C(=O)N2CCCN(Cc3cscn3)CC2)cc1 — lower, -3.07%
- CC(=O)N(Cc1noc(C)n1)C1CCN(Cc2ccc(C#N)cc2)C1 (centres undefined) — lower, -3.66%
- CNc1cc2c(nn1)CCN(C(=O)c1ccc3c(c1)CCC3)C2 — lower, 3.15%
- CCc1csc(C2CCCN(C(=O)c3c[nH]c(C)n3)C2)n1 (centres undefined) — lower, -9.03%
- Cn1cc(CCC(=O)N2CCN(Cc3ccncc3)CC2)cn1 — lower, -6.64%
- CCc1nc(C2CCCN(C(=O)c3cccc4cn[nH]c34)C2)no1 (centres undefined) — lower, -3.73%
- O=C(COc1ccc2c(c1)CCC2)NS(=O)(=O)c1cncc(Br)c1 — lower, -5.82%
- CCOc1ccccc1OC1CCN(C(=O)c2nc(=O)[nH][nH]2)CC1 — lower, -9.75%
- CCn1ccnc1CN1CCN(CCOc2ccccc2OC)CC1 — lower, -8.83%
- COC(=O)c1ccc(N2CCN(C(=O)c3ccncc3)C(C)C2)cc1 (centres undefined) — lower, -6.38%
- CN(CCCc1ccccc1)Cc1nc2c(cnn2C)c(=O)[nH]1 — lower, -9.56%
- Cc1nn(C)c(N(C)C)c1CNC(C)c1cccc(OC(C)C)c1 (centres undefined) — lower, -7.76%
- CN1CCC/C1=N\S(=O)(=O)c1ccc(NC(=O)CCc2cccs2)cc1 — lower, -8.55%
- Cc1cccc(CN2CCCC3(CCN(CC(=O)N(C)C)C3=O)C2)n1 (centres undefined) — lower, -119%
- O=C(NC1CC1)[C@@H]1CCO[C@@H]2CCN(CCc3ccccc3)C[C@@H]21 — lower, 3.6%
- c1ccc([C@@H]2CN(Cc3ccncc3)C[C@H]2c2cc[nH]n2)cc1 — lower, -0.189%
- Cc1nnc([C@]23COC[C@H]2CN(Cc2cccs2)C3)o1 — lower, -3.34%
- N#Cc1ccc(C(=O)N2CC[C@H]3[C@H]2CCN3CC2CC2)cc1 — lower, -9.87%
- Cc1cccc(CN2CCc3nnc(CO)n3CC2)n1 — higher, 6.41%
- COCC(=O)N1CCC2(CCN(Cc3cccnc3)C2)CC1 — lower, -2.42%
- c1ccc(NCc2cnc3n2CCN(CC2CCOC2)CC3)nc1 (centres undefined) — lower, -76.5%
- O=C(NC1CC2(CCN(CCO)CC2)c2ccccc21)c1ccsc1 (centres undefined) — lower, -14.2%
- O=C(c1ccncc1)N1CCc2ncnc(C3CC3)c2CC1 — lower, -75.6%
- CC1c2ncc(CN3CCN(C)CC3)n2CCN1Cc1ccsc1 (centres undefined) — higher, 6.58%
- CCN1CCOCC2(CCCN(C(=O)c3ccncc3F)C2)C1 (centres undefined) — lower, -3.16%
- Cc1ccc(N2CCN(CC3CC3)C3(CCN(C(C)C)CC3)C2=O)cn1 — higher, 16%
- O=C(O)c1cnc2c(Br)cccc2c1O — higher, 15.5%
- N#Cc1ccccc1C(=O)N1C[C@@H]2CC[C@H]1CN(Cc1ccccc1)C2 — lower, 1.43%
